This note sets out measurements from PubChem BioAssay.

The nature of assay [1]: hit retest on RPL19A-GFP reporter strain – cell-based, S. cerevisiae, flow cytometry, cherry picks, mother/daughter gates, confirmation (AID 2270;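 active = GFP response below 50% of the DMSO control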). The conditions noted are these: 3 h, at 10 µM, stronger effect = lower value, 100 = same GFP as DMSO wells. (A flow cytometer gives signals particle by particle.)
Assay [2] can be described thus: yeast TOR pathway reporter LAP4-GFP change – cell-based, cherry picks, flow cytometry, mother/daughter gates, confirmation (AID 2271;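 active = GFP response above 150% of the DMSO control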;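 note: ratio of sample to DMSO plate mean so 100% equals DMSO level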). Particulars: S. cerevisiae LAP4-GFP strain, 3 h, at 10 µM, stronger effect = higher value, 100 means same as DMSO control. The method in brief: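 Material – Alexa Fluor 633-labelled Saccharomyces cerevisiae GFP-fusion strain, single-plex · Incubation – compound exposure 3 h at 30 °C, end-over-end rotation · Measured by – GFP by flow cytometry · Measure – median GFP fluorescence as percent of plate-mean DMSO wells · Control set – positive rapamycin (400 ng/mL), negative DMSO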

Assay [3] in a line: TOR pathway reporter MEP2-GFP, retest of hits – S. cerevisiae, flow cytometry GFP, cherry picks, confirmation (AID 2272;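 active = GFP response above 150% of the DMSO control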;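 note: ratio of well signal to plate DMSO mean so 100% equals DMSO level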). Particulars: S. cerevisiae MEP2-GFP strain, 3 h, at 10 µM, stronger effect = higher value.
Assay [4] can be described thus: yeast AGP1-GFP fluorescence change, single-dose – cell-based, flow cytometry, S. cerevisiae, cherry picks, confirmation (AID 2273).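 Note: median GFP channel fluorescence over the whole cell population gate.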 The conditions noted are these: S. cerevisiae AGP1-GFP strain, 3 h, at 10 µM.
The nature of assay [5]: TOR pathway CIT2 reporter hit retest – S. cerevisiae, GFP fusion, cherry picks, mother/daughter gates, confirmation (AID 2274). The conditions noted are these: S. cerevisiae CIT2-GFP strain, flow cytometry, 3 h, at 10 µM, stronger effect = higher value.
[6] abbreviates: measured here: daughter cell gate.
Where [7] appears, read: measured here: mother cell gate.
The mark [8] stands for this setting: measured here: daughter cell gate response.
Setting [9] is: measured here: mother cell gate response.

Calls of active or inactive are those of the source.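 Rule for the calls, unless noted: active = GFP response above 150% of the DMSO level; inconclusive = fewer than 70 events counted for a yeast strain; inactive = the rest.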

Regarding `Cc1c(Cc2ccccc2)c(NCCN(C)C)n2c(nc3ccccc32)c1C#N`, the GFP response vs DMSO was 116% (inactive) in assay [1], 45.5% in assay [1] (setting [6]), 99% in assay [1] (setting [7]) and 187% (active) in assay [3]. Moreover, the GFP response relative to DMSO is 249% (active) in assay [2], 167% in assay [2] (setting [8]) and 218% in assay [2] (setting [9]). For the same compound, the GFP response, % of DMSO is 143% (inactive) in assay [4], 116% (inactive) in assay [5], 135% in assay [5] (setting [6]) and 92.8% in assay [5] (setting [7]).
For `CC(=O)N(C1=C(Cl)C(=O)c2ccccc2C1=O)C1CCCCC1`, the GFP response vs DMSO is 22.6% (active) in assay [1], 92.8% in assay [1] (setting [6]), 23.1% in assay [1] (setting [7]) and 97.8% (inactive) in assay [3]. Moreover, the GFP response relative to DMSO in assay [2] was 72.2% (inactive); in assay [2] (setting [8]), 113%; in assay [2] (setting [9]), 73.7%. In addition, the GFP response, % of DMSO in assay [4] was 34.1% (inactive); in assay [5], 69.1% (inactive); in assay [5] (setting [6]), 93.2%; in assay [5] (setting [7]), 54.7%.
On to `Cc1ccc2c(c1)/C(=C/c1ccc(F)cc1)C(=O)N2`, for which the GFP response vs DMSO in assay [1] was 94.5% (inactive); in assay [1] (setting [6]), 92.2%; in assay [1] (setting [7]) it was 92.7%; in assay [3], 108% (inactive). Also, the values for the GFP response relative to DMSO in assay [2], in assay [2] (setting [8]) and in assay [2] (setting [9]) were 124% (inactive), 110% and 123%, respectively. Besides, the GFP response, % of DMSO in assay [4] was 98.4% (inactive); in assay [5], 95.8% (inactive); in assay [5] (setting [6]), 97.6%; in assay [5] (setting [7]) it was 94.9%.
With `CC(=O)OCC(=O)[C@@]1(O)CC[C@H]2[C@@H]3CCC4=CC(=O)CC[C@]4(C)[C@H]3C(=O)C[C@@]21C`, the GFP response vs DMSO in assay [1] is 102% (inactive); in assay [1] (setting [6]), 100%; in assay [1] (setting [7]) it was 103%; in assay [3], 100% (inactive). Besides, the GFP response relative to DMSO was 101% (inactive) in assay [2], 102% in assay [2] (setting [8]) and 102% in assay [2] (setting [9]). The GFP response, % of DMSO was 100% (inactive) in assay [4], 97.8% (inactive) in assay [5], 96.5% in assay [5] (setting [6]) and 97.7% in assay [5] (setting [7]).
For `Cc1ccc(C2CC(c3cccs3)=NN2S(=O)(=O)c2ccc(C)cc2)cc1` (configuration not stated), the GFP response vs DMSO in assay [1] is 101% (inactive); in assay [1] (setting [6]), 100%; in assay [1] (setting [7]), 102%; in assay [3], 109% (inactive). Moreover, the GFP response relative to DMSO was 98.2% (inactive) in assay [2], 97.5% in assay [2] (setting [8]) and 97.3% in assay [2] (setting [9]). The GFP response, % of DMSO in assay [4] is 99% (inactive); in assay [5], 98.8% (inactive); in assay [5] (setting [6]) it was 97.4%; in assay [5] (setting [7]), 98.1%.
Regarding `O=C1c2ccsc2SCCN1Cc1cccc(Cl)c1`, the GFP response vs DMSO in assay [1] was 95.4% (inactive); in assay [1] (setting [6]), 92.6%; in assay [1] (setting [7]), 95.8%; in assay [3] it was 98.3% (inactive). Besides, the values for the GFP response relative to DMSO in assay [2], in assay [2] (setting [8]) and in assay [2] (setting [9]) were 108% (inactive), 104% and 110%, respectively. The GFP response, % of DMSO in assay [4] is 98.7% (inactive); in assay [5], 99.7% (inactive); in assay [5] (setting [6]), 99.1%; in assay [5] (setting [7]), 101%.
With `CC(Oc1ccc(Cl)cc1Cl)C(=O)NC1=NN(c2ccccc2)C(=O)C1` (configuration not stated), the GFP response vs DMSO in assay [1] was 95.8% (inactive); in assay [1] (setting [6]), 98.9%; in assay [1] (setting [7]), 96.4%; in assay [3], 98.3% (inactive). In addition, the figures for the GFP response relative to DMSO in assay [2], in assay [2] (setting [8]) and in assay [2] (setting [9]) were 101% (inactive), 101% and 98.3%, respectively. Moreover, the GFP response, % of DMSO in assay [4] is 102% (inactive); in assay [5], 98.3% (inactive); in assay [5] (setting [6]), 99.1%; in assay [5] (setting [7]) it was 97.3%.
As for `COc1cccc(-c2nnc(NC(=O)c3ccc(S(=O)(=O)N4CC(C)OC(C)C4)cc3)o2)c1` (configuration not stated), the GFP response vs DMSO is 103% (inactive) in assay [1], 103% in assay [1] (setting [6]), 102% in assay [1] (setting [7]) and 109% (inactive) in assay [3]. For the same compound, the results for the GFP response relative to DMSO in assay [2], in assay [2] (setting [8]) and in assay [2] (setting [9]) were 95.7% (inactive), 94.2% and 96.2%, respectively. For the same compound, the GFP response, % of DMSO in assay [4] was 100% (inactive); in assay [5], 100% (inactive); in assay [5] (setting [6]), 97.4%; in assay [5] (setting [7]), 99.3%.
Take `N=C1S/C(=C\c2ccco2)C(=O)N1c1nccs1`: the GFP response vs DMSO in assay [1] was 109% (inactive); in assay [1] (setting [6]) it was 108%; in assay [1] (setting [7]) it was 100%; in assay [3] it was 112% (inactive). Moreover, the GFP response relative to DMSO was 168% (active) in assay [2], 145% in assay [2] (setting [8]) and 168% in assay [2] (setting [9]). In addition, the GFP response, % of DMSO is 95.7% (inactive) in assay [4], 108% (inactive) in assay [5], 108% in assay [5] (setting [6]) and 103% in assay [5] (setting [7]).
With `Nc1cccnc1S(=O)(=O)c1cccc(C(F)(F)F)c1`, the GFP response vs DMSO in assay [1] is 97.6% (inactive); in assay [1] (setting [6]), 97.1%; in assay [1] (setting [7]), 97.2%; in assay [3], 102% (inactive). Also, the figures for the GFP response relative to DMSO in assay [2], in assay [2] (setting [8]) and in assay [2] (setting [9]) were 96.7% (inactive), 97.6% and 94%, respectively. In addition, the GFP response, % of DMSO in assay [4] is 98.9% (inactive); in assay [5], 96.9% (inactive); in assay [5] (setting [6]), 99.1%; in assay [5] (setting [7]), 93.8%.
Consider `O=S(=O)(Nc1cccc(-c2ccc(N3CCCCCC3)nn2)c1)c1ccccc1F`, for which the GFP response vs DMSO in assay [1] was 101% (inactive); in assay [1] (setting [6]) it was 99.3%; in assay [1] (setting [7]), 101%; in assay [3], 99% (inactive). In addition, the GFP response relative to DMSO in assay [2] is 95.7% (inactive); in assay [2] (setting [8]), 95.9%; in assay [2] (setting [9]), 95.2%. Moreover, the GFP response, % of DMSO was 107% (inactive) in assay [4], 100% (inactive) in assay [5], 101% in assay [5] (setting [6]) and 101% in assay [5] (setting [7]).
For `Cc1c(NC(=O)/C(C#N)=C/c2c(N3CCCCC3)nc3ccccn3c2=O)c(=O)n(-c2ccccc2)n1C`, the GFP response vs DMSO in assay [1] is 95% (inactive); in assay [1] (setting [6]), 95.1%; in assay [1] (setting [7]), 96.6%; in assay [3], 96.2% (inactive). Moreover, the GFP response relative to DMSO is 94.1% (inactive) in assay [2], 94.4% in assay [2] (setting [8]) and 95.1% in assay [2] (setting [9]). In addition, the GFP response, % of DMSO in assay [4] is 109% (inactive); in assay [5] it was 101% (inactive); in assay [5] (setting [6]) it was 105%; in assay [5] (setting [7]) it was 101%.
Consider `COc1ccc(N=Cc2nc(-c3ccccc3)oc2OC(=O)c2ccccc2)cc1`, for which the GFP response vs DMSO in assay [1] was 101% (inactive); in assay [1] (setting [6]) it was 101%; in assay [1] (setting [7]) it was 101%; in assay [3], 94.4% (inactive). The results for the GFP response relative to DMSO in assay [2], in assay [2] (setting [8]) and in assay [2] (setting [9]) were 108% (inactive), 104% and 111%, respectively. Besides, the GFP response, % of DMSO in assay [4] was 98.1% (inactive); in assay [5], 93.4% (inactive); in assay [5] (setting [6]), 92.1%; in assay [5] (setting [7]), 91.8%.
Regarding `O=C(c1cccc2ccccc12)N1CCN(c2ccccc2F)CC1`, the GFP response vs DMSO is 97.8% (inactive) in assay [1], 92.9% in assay [1] (setting [6]), 95.7% in assay [1] (setting [7]) and 101% (inactive) in assay [3]. Besides, the GFP response relative to DMSO in assay [2] is 102% (inactive); in assay [2] (setting [8]), 99.1%; in assay [2] (setting [9]), 102%. Further, the GFP response, % of DMSO was 102% (inactive) in assay [4], 94.4% (inactive) in assay [5], 92% in assay [5] (setting [6]) and 93.2% in assay [5] (setting [7]).
Regarding `CCc1ccc(C(=O)/C=C/c2ccc([N+](=O)[O-])o2)cc1`, the GFP response vs DMSO was 104% (inactive) in assay [1], 108% in assay [1] (setting [6]), 103% in assay [1] (setting [7]) and 180% (active) in assay [3]. Also, the GFP response relative to DMSO in assay [2] was 146% (inactive); in assay [2] (setting [8]), 141%; in assay [2] (setting [9]), 152%. For the same compound, the GFP response, % of DMSO in assay [4] was 99.1% (inactive); in assay [5], 154% (active); in assay [5] (setting [6]), 156%; in assay [5] (setting [7]), 148%.
Regarding `O=S(=O)(c1ccc(Oc2ccc(Br)cc2)cc1)N1CCOCC1`, the GFP response vs DMSO was 103% (inactive) in assay [1], 102% in assay [1] (setting [6]), 103% in assay [1] (setting [7]) and 97.5% (inactive) in assay [3]. Besides, the GFP response relative to DMSO in assay [2] was 86% (inactive); in assay [2] (setting [8]) it was 86.4%; in assay [2] (setting [9]), 83.7%. The GFP response, % of DMSO in assay [4] is 90.1% (inactive); in assay [5], 95% (inactive); in assay [5] (setting [6]), 96.4%; in assay [5] (setting [7]), 93.3%.
Take `CC(C)(C)c1cc(C(c2cccnc2)N2CCN(CCO)CC2)cc(C(C)(C)C)c1O` (configuration not stated): the GFP response vs DMSO in assay [1] is 98.2% (inactive); in assay [1] (setting [6]) it was 108%; in assay [1] (setting [7]) it was 91.3%; in assay [3] it was 118% (inactive). The GFP response relative to DMSO in assay [2] was 151% (active); in assay [2] (setting [8]) it was 168%; in assay [2] (setting [9]), 138%. The GFP response, % of DMSO is 94.3% (inactive) in assay [4], 99.3% (inactive) in assay [5], 126% in assay [5] (setting [6]) and 82.8% in assay [5] (setting [7]).
